# Measurements reported in publication PMC4807855 (Bioorganic & medicinal chemistry, 2014).
# Counter-ions that a name gives are not always drawn.
# Columns and labels:
# [1] = biological target: T1, PfENR (Plasmodium falciparum, UniProt Q9BJJ9); experiment: PfENR continuous inhibition assay; type: biochemical; settings: for PfENR inhibition in real-time assay: 25 μM of each candidate inhibitor, with and without NAD+ preincubation
# [2] = biological target: T1, PfENR; experiment: Reversibility of celastrol binding; type: biochemical; settings: incubation at 5 times the IC50 (15 μM), 45 min, 25 °C
# [3] = biological target: iodoacetamide-treated PfENR (Plasmodium falciparum, UniProt Q9BJJ9); experiment: Celastrol inhibition of iodoacetamide-treated PfENR; type: biochemical; settings: celastrol 50 μM
# Method in brief: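 PfENR alkylated with 1 mM iodoacetamide in 100 mM ammonium bicarbonate, 60 min, 25 °C, dark; excess reagent removed by desalting column. Treated enzyme preincubated 45 min at 25 °C with test compound (final 50 μM), 50 μM NAD+, 20 mM Tris/HCl pH 7.4, 150 mM NaCl and 0.01% Triton-X. Activity tested with and without DMSO (5% of volume).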
# [4] = tested on: whole-cell blood-stage P. falciparum; settings: at 1 μM, cell culture; ref 33 (printed 32); cited from earlier work
# [5] = tested on: chloroquine-sensitive P. falciparum NF; settings: read-out: whole-cell IC50; cited from earlier work
# [6] = Solubility under assay conditions; type: physicochemical; settings: PfENR assay reaction mixture
# [7] = biological target: T1, PfENR; experiment: PfENR substrate kinetics; type: biochemical; settings: without NAD+ preincubation; for Km / kcat: substrate varied, other substrate held constant
# [8] = biological target: T1, PfENR; settings: cited from earlier work
compound,measurement,setting,value
dihydroergotoxine [compound 3],PfENR inhibition in real-time assay,[1],no ENR inhibition
"CC1=C(O)C(=O)C=C2C1=CC=C1[C@@]2(C)CC[C@@]2(C)[C@@H]3C[C@](C)(C(=O)O)CC[C@]3(C)CC[C@]12C [compound 1, celastrol]",IC50 against PfENR (summary statement),[1],low-micromolar range
same,Ki,[1],5.3 µM
same,IC50,"[1]; IC50, PfENR inhibition, in the presence of 0.01% Triton-X",3.4 µM
same,IC50,[1]; IC50 against PfENR (summary statement),~5 µM
same,IC50,"[1]; average IC50, PfENR inhibition, with NAD+ preincubation (50 μM, 45 min, 25 °C)",5.9 µM
same,IC50,"[1]; average IC50, PfENR inhibition, without NAD+ preincubation",4.7 µM
same,inhibition mechanism,[1]; varied crotonyl-CoA at fixed NADH,noncompetitive inhibition
same,PfENR activity after incubation with inhibitor and 100-fold dilution,[2],identical to the DMSO control
same,inhibition of iodoacetamide-treated PfENR,[3],comparable to that of the untreated protein
same,growth inhibition of whole-cell blood-stage P. falciparum,[4],≥ 70%
same,IC50,[5],560 µM
"CC(C)=CCC[C@]1(C)C=Cc2c(O)c3c(c(CC=C(C)C)c2O1)O[C@]12C(=C[C@@H]4C[C@H]1C(C)(C)O[C@@]2(C/C=C(/C)C(=O)O)C4=O)C3=O [compound 4, gambogic acid]",PfENR inhibition in real-time assay,[1],no ENR inhibition
"CC[C@@]1(O)C[C@H](O[C@H]2C[C@H](N(C)C)[C@H](O[C@H]3C[C@H](O)[C@H](O[C@H]4CCC(=O)[C@H](C)O4)[C@H](C)O3)[C@H](C)O2)c2c(cc3c(c2O)C(=O)c2c(O)cccc2C3=O)[C@H]1C(=O)OC [compound 2, aclacinomycin A (aclarubicin)]",PfENR inhibition in real-time assay,[1],increase in absorbance relative to the DMSO and cerulenin controls
same,solubility,[6],≤ 25 µM
NC(=O)C1=CN([C@@H]2O[C@H](COP(=O)(O)OP(=O)(O)OC[C@H]3O[C@@H](n4cnc5c(N)ncnc54)[C@H](O)[C@@H]3O)[C@@H](O)[C@H]2O)C=CC1 [NADH],Km,[7],240 ± 40 µM
same,kcat,[7],3.8 ± 1.0 s⁻¹
"Oc1cc(Cl)ccc1Oc1ccc(Cl)cc1Cl [triclosan (TCL), triclosan]",PfENR inhibition in real-time assay,[1],no change in NADH consumption
same,PfENR inhibitor potency (literature),[8],picomolar
"C/C=C/C/C=C/CCC(=O)[C@H]1O[C@H]1C(N)=O [cerulenin (CR), cerulenin]",PfENR inhibition in real-time assay,[1],no PfENR inhibition
"C/C=C/C(=O)SCCNC(=O)CCNC(=O)[C@H](O)C(C)(C)COP(=O)(O)OP(=O)(O)OC[C@H]1O[C@@H](n2cnc3c(N)ncnc32)[C@H](O)[C@@H]1OP(=O)(O)O [crotonyl-CoA, crotonyl coenzyme A trilithium salt]",Km,[7],170 ± 60 µM
same,kcat,[7],1.0 ± 0.2 s⁻¹
same,kcat/Km ratio,[7],6000 ± 1100 M⁻¹ s⁻¹
